Sampled rows, rich in hits. Any-hit rate of the full collection: about 3.1%.
miR122 inh: miR-122 inhibition in Huh7 cells; AID 602342; activation (reporter increase), % at 12.5 µM; 340,000 compounds, 0.3% hits; Huh7 miR-122 Renilla luciferase sensor, 48 h; neutral wells = 0, positive control = 100;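 active = mean replicate activation score at least 90 and every replicate individually at or above 90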;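 note: higher luciferase means less miR-122 activity so hits act as miR-122 inhibitors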
INS-1E GSIS act: primary screen for activators of insulin secretion dependent on glucose, INS-1E cells, GLuc reporter luminescence; INS-1E GLuc reporter insulin secretion, 2-3 h; activation, % at 16.6 µM; 370,000 compounds, 0.61% hits; AID 743287;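 active = lowest replicate activation of at least 40%, so every replicate reaches that level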;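 note: 0% = median of neutral control wells and 100% = median of IBMX positive control wells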
CFTR F508del cor: CFTR F508del correction in bronchial cells; activity (quench increase), % at 7.58 µM; AID 720511; 350,000 compounds, 0.36% hits; CFBE cells, YFP halide quenching; stimulated with forskolin plus potentiator P3; % fluorescence drop versus neutral controls;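 active = mean added fluorescence quench of at least 8% versus neutral control, with both replicates also reaching 8%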;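 note: cells transiently co-express mutant CFTR-F508del with the halide-sensitive YFP; corrector assay measuring rescue of mutant channel to the surface after 24 h compound exposure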
HIV Env fusion: blocks HIV Env-driven cell-cell fusion; inhibition, % at 12.3 µM; 360,000 compounds, 1.1% hits; HeLa-JRFL Env/CEM21 cell fusion, luciferase;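 active = mean replicate inhibition score of at least 50 and every replicate individually at or above 50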;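 note: 0% = plate neutral controls and 100% = maraviroc near 300 nM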
Cneo AK release: Cryptococcus neoformans lysis via adenylate kinase release; C. neoformans lysis, adenylate kinase release luminescence, 4 h; normalised: neutral wells 0, clomiphene wells 100; 360,000 compounds, 0.2% hits; AID 651654; lysis activity, % at 15 µM;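 active = mean lysis activity across replicates of at least 80%, whatever share of replicates individually reach that level; inactive = mean lysis activity below 80%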
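Assay system: Cryptococcus neoformans yeast cells / Dosing: single-point compound dose / Timing: 4 h at 37 °C static, read 1 h later / Measured by: luminescence of released adenylate kinase using an AK detection reagent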
Ecoli rRNA inh: inhibits bacterial ribosomal RNA function over humanized ribosomes; E. coli WT GFP vs humanized-ribosome RFP mutants, fluorescence, 24 h; active compounds read low; DMSO median 0, no signal -100; GFP signal change (wild-type ribosome), % (test concentration not listed); 350,000 compounds, 1.6% hits;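 active = significant combined selectivity score with lowered wild-type GFP, culture density cut under 30%, mutant RFP and density less affected; inactive = any of these conditions unmet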
An asterisk follows results filed as active; . = no result shown; [ ] = remark or other dose.

SMILES | miR122 inh | INS-1E GSIS act | CFTR F508del cor | HIV Env fusion | Cneo AK release | Ecoli rRNA inh
O=C(c1ccncc1)N1CC(=O)N2[C@@H](CO)[C@H](c3ccc(-c4ccccc4F)cc3)[C@@H]2C1 | . | -1 | -1 | . | . | 4
O=c1c(C/C=C/c2ccccc2)c(O)ccn1Cc1ccc(Cl)cc1Cl | . | -4 | -2 | 4 | . | -19
Cc1ccccc1NC(=S)N(Cc1cccs1)C1CCCCC1 | 4 | -7 | -3 | 17 | 12 | -9
CCS(=O)(=O)Nc1ccc2c(c1)C(=O)N(C)C[C@H](OC)[C@@H](C)CN(C(=O)COC)[C@H](C)CO2 | . | 16 | -1 | 10[16.7 µM] | 15 | 2
CO[C@@H]1CN(C)C(=O)c2cc(NC(=O)C3CC3)ccc2OC[C@H](C)N(C(=O)Cc2ccccn2)C[C@@H]1C | . | 1 | 1 | 26[16.7 µM] | 3 | 0
O=C(CSc1nnc(Cc2cccs2)n1Cc1ccco1)Nc1ccc(Cl)cc1Cl | 21 | . | . | 59* | -1 | .
Cc1ccc(SCc2noc(C(=O)NCC3CCCO3)c2C(=O)O)cc1C (centres undefined) | 4 | 18 | 1 | 9 | 4 | -24*
COc1cc(OC)c2c3c(c(C4CCCCC4)nc2c1)CCC3 | 1 | 266* | 4 | -2 | 4 | -25
CCC(=O)N1[C@@H]2c3cccc(=O)n3C[C@H]1[C@H](CO)[C@H]2C(=O)NCc1ccccc1 | 0[16.7 µM] | -3 | -1 | . | 93* | 2
Cc1ccc(C(=O)NC(C(=O)Nc2ccccc2)c2ccccc2)cc1 (centres undefined) | 5 | -6 | 1 | -17 | 2 | -15
CN1C(=O)/C(=C/c2cccc(Cl)c2)Sc2ccc(C(=O)N3CCCC3)cc21 | . | -9 | 4 | 8 | . | -35*
CCCCCCN1C[C@H](n2cc(COC(=O)c3ccccc3)nn2)[C@@H](O)C[C@@H]1c1ccc(C)cc1 | -8 | 163* | 0 | 33 | -1 | 15
Cc1nc(SCc2nc3ccc(Cl)cc3[nH]2)c2oc3ccccc3c2n1 | 1 | . | 2 | 1 | 4 | -5
C[C@@H]1CN([C@@H](C)CO)C(=O)c2cccc(NC(=O)c3ccncc3)c2O[C@@H]1CN(C)C(=O)Nc1ccccc1 | -3[16.7 µM] | 22 | -4 | . | 1 | 2
CCS(=O)(=O)Nc1ccc2c(c1)C(=O)N(C)[C@@H]1CC[C@@H](CC(=O)Nc3ccccc3)O[C@H]1CO2 | 3[16.7 µM] | 16 | -1 | -5[16.7 µM] | 1 | 1
O=C(c1ccc2c(c1)OCO2)N1CCN(S(=O)(=O)c2ccccc2)CC1 | . | 46* | -2 | -3 | 2 | 7
CO[C@H]1CN(C)C(=O)c2ccc(NC(=O)NC(C)C)cc2OC[C@@H](C)N(Cc2ccccn2)C[C@@H]1C | . | 9 | 0 | 1[16.7 µM] | -2 | -3
COc1ccc(S(=O)(=O)N2CCCCC2)cc1NC(=O)c1ccccc1 | -2 | 7 | -5 | 0 | -1 | 7
Cc1cc(Cl)ccc1OCCCC(=O)N1CCCc2ccccc21 | 2 | 1 | 1 | . | 4 | -30*
COc1cc(/C=N/NS(=O)(=O)c2ccc(C)cc2)ccc1OCc1ccc(C(=O)O)cc1 | . | 1 | . | 72* | . | .
CCCNC(=O)Nc1ccc2c(c1)C(=O)N(C)C[C@@H](OC)[C@@H](C)CN(C(=O)C1CCOCC1)[C@H](C)CO2 | . | 10 | -2 | . | -2 | 1
Cn1c(=O)c2c(nc(Oc3ccc4ccccc4c3)n2C)n(C)c1=O | 11 | 21 | . | 102* | -3 | .
COc1ccc(/C=C/C(=O)c2ccccc2)c(OC)c1 | . | -4 | -1 | -32 | . | -1
C[C@H](CO)N1C[C@H](C)[C@@H](CN(C)C(=O)[C@@H](Cc2ccccc2)N(C)C)OCc2ccccc2-c2c(n(C)c3ccccc23)C1=O | . | 6 | . | . | . | 1
CC(=O)C[C@H]1c2cc(C(F)(F)F)ccc2S(=O)(=O)N1c1ccccc1 | 99* | -1 | 0 | -1 | -1 | 3
SMILES | miR122 inh | INS-1E GSIS act | CFTR F508del cor | HIV Env fusion | Cneo AK release | Ecoli rRNA inh
CCc1cccc(NC(=O)COC(=O)c2cc([N+](=O)[O-])ccc2N2CCOCC2)c1 | . | 14 | 9.1* | 8 | . | 9
COc1ccc(S(=O)(=O)N[C@@H]2C=C[C@H](CC(=O)N3CCC(Cc4ccccc4)CC3)O[C@H]2CO)cc1 | . | -15 | -2 | 11[16.7 µM] | 3 | -7
O=C(Nc1cc(C(F)(F)F)ccc1N1CCCCC1)c1cccc([N+](=O)[O-])c1 | 2 | . | . | 98* | 4 | .
CC(=O)c1sc(NC(=O)c2cc(-c3ccccc3)nn2-c2ccccc2)nc1C | -8 | -5 | 0 | 7 | 81* | 17
Cc1ccc(C(=O)Nc2cccc(C(=O)O)c2)cc1 | . | 4 | . | 117* | . | .
COC(=O)c1cc(=O)n(C2CC2)c(=NC2CC2)s1 | -5 | 76* | . | -49 | . | .
CCOC(=O)c1cc2sccc2n1CCCN1C(=O)c2ccccc2C1=O | 1 | 4 | -1 | . | -4 | -28*
O=C(Cn1cc(C(=S)N2CCOCC2)c2ccccc21)N1CCOCC1 | 4 | . | . | . | -1 | .
Cc1onc(-c2ccccc2Cl)c1C(=O)O/N=C(\N)c1ccccc1 | 2 | 13 | 0 | 1 | -1 | -4
C[C@H](CO)N1C[C@H](C)[C@@H](CN(C)S(=O)(=O)c2ccc(Cl)cc2)Oc2ccc(NC(=O)Nc3ccccc3)cc2C1=O | -8[16.7 µM] | -16 | -1 | . | 1 | -2
COc1ccccc1NS(=O)(=O)c1ccc2oc(SCc3ccc(C#N)cc3)nc2c1 | . | -8 | . | 58* | . | .
O=C(c1cnn2c(C(F)F)cc(-c3ccccc3)nc12)N1CCN(Cc2ccc3c(c2)OCO3)CC1 | . | -21 | 2 | 58* | -1 | -17
CCOC(=O)c1ccc(CC(=O)c2oc3cc(O)ccc3c2C)o1 | 1 | -17 | 3 | . | -1 | -22*

Source: PubChem BioAssay
